Three compounds from ChEMBL document CHEMBL4477216, “Discovery and Optimization of Small Molecule Splicing Modifiers of Survival Motor Neuron 2 as a Treatment for Spinal Muscular Atrophy” (J Med Chem, 2016) can be followed below.

Series [1] relates to Mus musculus. The series is described as follows: In vivo inhibition of mRNA splicing of human SMN2 exon 7 in FVB.Cg-Tg(SMN2 delta 7 exon)4299Ahmb Tg(SMN2)89Ahmb Smn1tm1Msd/J mouse assessed as increase in SMN protein level in spinal cord administered as ip qd on postnatal day 3 to day 9 by HTRF assay. In kind it is functional, organism-based. Put shortly: (§1)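 Homozygous Δ7 SMA mice were dosed IP once daily from PND3 to PND9 with compound or vehicle (100% DMSO solution, 2.5 mL/kg). Brain, spinal cord and quadriceps were homogenized in RIPA buffer with protease inhibitors. SMN was read by HTRF (anti-SMN d2 and Kryptate antibodies, overnight rt, 665/620 nm) and normalized to BCA total protein. Values are % change versus vehicle ±SD; 5-11 mice per group.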
A general note: Time-resolved FRET reads energy transfer from a long-lived donor to a nearby acceptor.

Series [2] can be described thus: AUC (0 to 6 hrs) in Sprague-Dawley rat at 10 mg/kg, po. Type of series: ADME, organism-based. On the set-up: dose 10 mg/kg, time < 6 hr, route oral. As to conditions: in vivo. In outline:
(§2)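 Male Sprague-Dawley rats got a single oral 10 mg/kg dose as a suspension in 0.5% hydroxypropyl methylcellulose with 0.1% Tween-80. Plasma was sampled at several time points up to 6 h post dose to give AUC0-6h. Total brain concentration was taken at 6 h to give the brain/plasma ratio.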

The test system of series [3] is Mus musculus. In words: In vivo inhibition of mRNA splicing of human SMN2 exon 7 in FVB.Cg-Tg(SMN2 delta 7 exon)4299Ahmb Tg(SMN2)89Ahmb Smn1tm1Msd/J mouse assessed as increase in SMN protein level in spinal cord at 0.1 mg/kg, ip qd administered on postnatal day 3 to day 9 by HTRF assay relative to control. Also on record: scale not given: the % may be the effect or the level left. In kind it is functional. Put shortly:
as §1

Series [4] deals with Mus musculus. In words: In vivo inhibition of mRNA splicing of human SMN2 exon 7 in po dosed FVB.Cg-Tg(SMN2 delta 7 exon)4299Ahmb Tg(SMN2)89Ahmb Smn1tm1Msd/J mouse assessed as increase in survival time administered as bid on postnatal day 24. In kind it is functional, organism-based. Put shortly:
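Δ7 SMA mice were dosed IP once daily from PND3 to PND23 with compound or vehicle in DMSO (2.5 mL/kg). From PND24 dosing was oral, twice daily, in 0.5% HPMC/0.1% Tween-80 at a higher daily dose. Survivors were counted daily to give median survival time and the fraction alive at study end.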

The subject of series [5] is Mus musculus. In words: In vivo inhibition of mRNA splicing of human SMN2 exon 7 in FVB.Cg-Tg(SMN2 delta 7 exon)4299Ahmb Tg(SMN2)89Ahmb Smn1tm1Msd/J mouse assessed as increase in SMN protein level in quadriceps administered as ip qd on postnatal day 3 to day 9 by HTRF assay. Type of series: functional, organism-based. In outline: as §1
Series [6] has as its system Mus musculus. In words: In vivo inhibition of mRNA splicing of human SMN2 exon 7 in FVB.Cg-Tg(SMN2 delta 7 exon)4299Ahmb Tg(SMN2)89Ahmb Smn1tm1Msd/J mouse assessed as increase in SMN protein level in spinal cord at 0.3 mg/kg, ip qd administered on postnatal day 3 to day 9 by HTRF assay relative to control. Type of series: functional. Also on record: scale not given: the % may be the effect or the level left. Put shortly:
as §1

Series [7] concerns Mus musculus. The series is described as follows: In vivo inhibition of mRNA splicing of human SMN2 exon 7 in FVB.Cg-Tg(SMN2 delta 7 exon)4299Ahmb Tg(SMN2)89Ahmb Smn1tm1Msd/J mouse assessed as increase in SMN protein level in spinal cord at 3 mg/kg, ip qd administered on postnatal day 3 to day 9 by HTRF assay relative to control. In kind it is functional. Also on record: scale not given: the % may be the effect or the level left. In outline:
as §1

Series [8] has as its system Mus musculus. The series is described as follows: In vivo inhibition of mRNA splicing of human SMN2 exon 7 in FVB.Cg-Tg(SMN2 delta 7 exon)4299Ahmb Tg(SMN2)89Ahmb Smn1tm1Msd/J mouse assessed as increase in SMN protein level in brain at 0.1 mg/kg, ip qd administered on postnatal day 3 to day 9 by HTRF assay relative to control. Type of series: functional. On the set-up: scale not given: the % may be the effect or the level left. In outline:
as §1

The test system of series [9] is Mus musculus. The series is described as follows: In vivo inhibition of mRNA splicing of human SMN2 exon 7 in FVB.Cg-Tg(SMN2 delta 7 exon)4299Ahmb Tg(SMN2)89Ahmb Smn1tm1Msd/J mouse assessed as increase in SMN protein level in brain administered as ip qd on postnatal day 3 to day 9 by HTRF assay. Type of series: functional, organism-based. Put shortly: as §1
Series [10] is described as follows: Efflux ratio of apparent permeability from basolateral to apical over apical to basolateral side in human Caco2 cells. To be noted: Caco-2. Type of series: ADME, cell-based. Put shortly: (§3)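 Bidirectional permeability was measured across a Caco-2 cell monolayer. Papp was reported, and efflux was expressed as the B-A/A-B ratio.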
A short description of series [11]: Ratio of drug level in brain to plasma of Sprague-Dawley rat at 10 mg/kg, po measured at 6 hrs. Type of series: ADME, organism-based. As to conditions: brain and plasma, read-out: BPR. Put shortly:
as §2

Series [12] deals with Mus musculus. The series is described as follows: In vivo inhibition of mRNA splicing of human SMN2 exon 7 in ip dosed FVB.Cg-Tg(SMN2 delta 7 exon)4299Ahmb Tg(SMN2)89Ahmb Smn1tm1Msd/J mouse assessed as increase in survival time administered as qd on postnatal day 3 to 23.
Series [13] in a line: Ratio of drug level in brain to plasma of FVB.Cg-Tg(SMN2 delta 7 exon)4299Ahmb Tg(SMN2)89Ahmb Smn1tm1Msd/J mouse at 10 mg/kg, ip. Type of series: ADME, organism-based. As to conditions: brain and plasma, read-out: BPR. Put shortly:
(§4)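 Single 10 mg/kg IP dose given on postnatal day 9 to neonatal mice. Vehicle was 100% DMSO solution (2.5 mL/kg). Plasma and brain drug levels were measured, giving plasma AUC0-24h and the brain/plasma ratio.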

For series [14], the system named is Mus musculus. The series is described as follows: In vivo inhibition of mRNA splicing of human SMN2 exon 7 in FVB.Cg-Tg(SMN2 delta 7 exon)4299Ahmb Tg(SMN2)89Ahmb Smn1tm1Msd/J mouse assessed as increase in SMN protein level in quadriceps at 0.3 mg/kg, ip qd administered on postnatal day 3 to day 9 by HTRF assay relative to control. In kind it is functional. On the set-up: scale not given: the % may be the effect or the level left. Put shortly: as §1

Series [15] concerns Mus musculus. The series is described as follows: In vivo inhibition of mRNA splicing of human SMN2 exon 7 in FVB.Cg-Tg(SMN2 delta 7 exon)4299Ahmb Tg(SMN2)89Ahmb Smn1tm1Msd/J mouse assessed as increase in SMN protein level in brain at 3 mg/kg, ip qd administered on postnatal day 3 to day 9 by HTRF assay relative to control. Type of series: functional. Also on record: scale not given: the % may be the effect or the level left. Put shortly:
as §1

Series [16] has as its system Mus musculus. In words: In vivo inhibition of mRNA splicing of human SMN2 exon 7 in FVB.Cg-Tg(SMN2 delta 7 exon)4299Ahmb Tg(SMN2)89Ahmb Smn1tm1Msd/J mouse assessed as increase in SMN protein level in quadriceps at 0.1 mg/kg, ip qd administered on postnatal day 3 to day 9 by HTRF assay relative to control. Type of series: functional. On the set-up: scale not given: the % may be the effect or the level left. In outline: as §1

A short description of series [17]: Apparent permeability in human Caco2 cells. Type of series: ADME, cell-based. As to conditions: Caco-2. Put shortly: as §3
(In general: Passage across Caco-2 layers is used to estimate intestinal permeability.)

In series [18] the test system is Mus musculus. The series is described as follows: In vivo inhibition of mRNA splicing of human SMN2 exon 7 in FVB.Cg-Tg(SMN2 delta 7 exon)4299Ahmb Tg(SMN2)89Ahmb Smn1tm1Msd/J mouse assessed as increase in SMN protein level in brain at 0.3 mg/kg, ip qd administered on postnatal day 3 to day 9 by HTRF assay relative to control. In kind it is functional. Also on record: scale not given: the % may be the effect or the level left. Put shortly: as §1

The nature of series [19]: Protein binding in human plasma. Type of series: ADME, cell-free. As to conditions: read-out: PPB (converted).
Series [20] in a line: AUC (0 to 24 hrs) in FVB.Cg-Tg(SMN2 delta 7 exon)4299Ahmb Tg(SMN2)89Ahmb Smn1tm1Msd/J mouse at 10 mg/kg, ip. In kind it is ADME, organism-based. Also on record: dose 10 mg/kg, time < 24 hr, route intraperitoneal. As to conditions: in vivo. In outline:
as §4

What is called AUC(0-t) is the area under the concentration-time curve up to a stated or last time point. Broadly, the efflux ratio is the permeability from basolateral to apical divided by that in the opposite direction, in the common usage. Broadly, the Papp is the rate of passage across a membrane or cell layer, normalised by area and donor concentration. As for `Cc1cn2cc(-c3cc4ccc(N5CCN(C)CC5)cc4c(=O)o3)nc2c(C)n1`, the Activity result with Mus musculus [1] was “Dose-dependent effect”; in the series on Mus musculus [3] it was 35%; with Mus musculus [4], “Dose-dependent effect”; with Mus musculus [5], “Dose-dependent effect”; in the series on Mus musculus [6], 98%; with Mus musculus [7] it was 284%. For the same compound, the Activity in the series on Mus musculus [8] is 66%; with Mus musculus [9], “Dose-dependent effect”; in the series on Mus musculus [12], “Dose-dependent effect”; in the series with Mus musculus [14], 83%; in the series on Mus musculus [15], 395%; in the series on Mus musculus [16], 14%. In addition, in the series with Mus musculus [18], the Activity is reported as 114%. In [2], this compound yielded an exposure AUC(0-t) at 6 h of 790 ng·h/mL. Further, the efflux ratio in [10] was 1.3. The Kp at 6 h in series [11] amounted to 11. Further, in [13], the Kp stood at 17. Also, the Papp in series [17] amounted to 1.2 ×10⁻⁶ cm/s. In addition, the fraction unbound in [19] was 0.07. The compound further had an AUC(0-t) at 24 h in [20] of 5000 ng·h/mL.
For the compound `CCN1CCN(c2ccc3cc(-c4cn5cc(C)nc(C)c5n4)c(=O)oc3c2)C[C@@H]1C`, the Activity entry in the series on Mus musculus [1] is “Dose-dependent effect”; in the series with Mus musculus [3] it was 92%; in the series with Mus musculus [4], “Dose-dependent effect”; in the series on Mus musculus [5] it was “Dose-dependent effect”; with Mus musculus [6], 164%; with Mus musculus [8], 115%. The Activity entry with Mus musculus [9] is “Dose-dependent effect”; with Mus musculus [12], “Dose-dependent effect”; with Mus musculus [14], 147%; in the series with Mus musculus [16], 154%; in the series on Mus musculus [18], 194%. The compound further gave an AUC(0-t) at 6 h in series [2] of 1100 ng·h/mL. The efflux ratio in [10] was 1.9. Further, the Kp at 6 h in series [11] amounted to 19. The Kp in [13] amounted to 18. Besides, the Papp in series [17] was 1.2 ×10⁻⁶ cm/s. Moreover, the fraction unbound in series [19] was 0.04. The compound further came in with an AUC(0-t) at 24 h in series [20] of 3600 ng·h/mL.
Turning to `Cc1cn2nc(-c3cc(=O)n4cc(N5CCN(C)CC5)ccc4n3)cc2c(C)n1`, the Activity result in the series with Mus musculus [1] is “Dose-dependent effect”; with Mus musculus [3], 26%; in the series with Mus musculus [4], “Dose-dependent effect”; with Mus musculus [5] it was “Dose-dependent effect”; with Mus musculus [6], 67%; in the series on Mus musculus [7] it was 189%. Besides, the Activity with Mus musculus [8] was 43%; in the series with Mus musculus [9] it was “Dose-dependent effect”; in the series with Mus musculus [12], “Dose-dependent effect”; with Mus musculus [14], 33%; in the series on Mus musculus [15], 230%; in the series with Mus musculus [16] it was 6%. Further, in the series on Mus musculus [18], the Activity is 61%. The AUC(0-t) at 6 h in [2] was found to be 2100 ng·h/mL. In series [10], the efflux ratio was 1.7. Moreover, the Kp at 6 h in [11] amounted to 1.6. In series [13], the Kp was found to be 2.9. In [17], the Papp worked out at 7.5 ×10⁻⁶ cm/s. In [19], the fraction unbound was 0.2. Besides, in series [20], the AUC(0-t) at 24 h was determined as 6900 ng·h/mL.
